The values below come from paper PMC9389373 (RSC Advances, 2022).

One experiment has as its system MCF-7. As to the kind of experiment: MTT cytotoxicity assay, MCF-7. Format: cell-based. To be noted: Homo sapiens, MCF7, read-out: IC50, μM MCF-7. The method, boiled down:
(§1)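 Cells came from the National Cancer Institute, Cairo, and were grown in RPMI-1640 with L-glutamine, 10% FBS and 1% penicillin-streptomycin at 37 °C, 5% CO2. Plated in triplicate in 96-well plates (5 × 10^4 cells). Next day, exposed to test compound at 0.01, 0.1, 1, 10 and 100 μM (48 h stated for MDA-MB-231 and MCF-10A). MTT added for 3 h; absorbance read; viability relative to control; IC50 derived.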
Background: Formazan colour is commonly taken as a measure of viable cells.

The test system of the next experiment is MDA-MB-231. As to the kind of experiment: MTT cytotoxicity assay, MDA-MB-231. Type of experiment: cell-based. To be noted: read-out: IC50, μM MDA-MB-231, average of three independent trials. The method, boiled down:
as §1

The next experiment deals with PARP-1 (Homo sapiens, UniProt P09874). Put plainly: PARP-1 enzyme inhibition assay. Type of experiment: biochemical.
PARP-1, sequence (P09874 whole entry): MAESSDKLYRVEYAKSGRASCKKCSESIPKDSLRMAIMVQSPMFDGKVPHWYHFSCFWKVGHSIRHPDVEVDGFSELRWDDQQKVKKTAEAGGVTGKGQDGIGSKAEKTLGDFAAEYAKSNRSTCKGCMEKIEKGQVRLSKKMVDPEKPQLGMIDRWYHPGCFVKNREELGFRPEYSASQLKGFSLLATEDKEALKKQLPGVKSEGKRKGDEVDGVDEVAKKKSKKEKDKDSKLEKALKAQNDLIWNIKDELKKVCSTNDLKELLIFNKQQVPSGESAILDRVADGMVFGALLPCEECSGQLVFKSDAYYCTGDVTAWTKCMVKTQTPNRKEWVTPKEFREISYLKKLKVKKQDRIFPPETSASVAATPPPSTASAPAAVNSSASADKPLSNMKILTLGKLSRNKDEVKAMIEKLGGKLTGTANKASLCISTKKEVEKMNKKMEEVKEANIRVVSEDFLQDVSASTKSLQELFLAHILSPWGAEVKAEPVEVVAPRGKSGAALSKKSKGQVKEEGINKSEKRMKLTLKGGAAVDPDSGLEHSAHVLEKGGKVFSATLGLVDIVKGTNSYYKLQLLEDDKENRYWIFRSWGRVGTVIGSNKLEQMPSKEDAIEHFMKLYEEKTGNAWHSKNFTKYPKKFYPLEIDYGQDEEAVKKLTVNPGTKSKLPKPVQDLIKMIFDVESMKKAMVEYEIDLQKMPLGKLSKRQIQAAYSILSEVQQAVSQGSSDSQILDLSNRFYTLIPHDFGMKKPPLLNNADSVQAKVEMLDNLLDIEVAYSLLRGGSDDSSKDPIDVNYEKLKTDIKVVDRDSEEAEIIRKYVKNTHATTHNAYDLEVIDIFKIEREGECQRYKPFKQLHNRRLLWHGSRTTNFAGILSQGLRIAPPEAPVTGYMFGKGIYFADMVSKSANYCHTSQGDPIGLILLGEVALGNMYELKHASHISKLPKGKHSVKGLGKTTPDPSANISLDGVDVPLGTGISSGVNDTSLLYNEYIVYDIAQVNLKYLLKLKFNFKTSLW
The next experiment has as its target EGFR (Homo sapiens, UniProt P00533). Put plainly: EGFR inhibition, ADP-Glo kinase assay. Type of experiment: biochemical. (ADP-Glo first removes unused ATP, then detects ADP through luciferase.)
In experiment [1] the test system is MDA-MB-231 cells. As to the kind of experiment: DNA-aided cell cycle analysis by flow cytometry. Format: cell-based. To be noted: 8i at 0.12 μM, 48 h; control 9.83%.
Experiment [2] has as its system MDA-MB-231 cells. As to the kind of experiment: Annexin V/PI staining flow cytometry, apoptosis-necrosis assessment. To be noted: 8i at 0.12 μM, 48 h. Type of experiment: cell-based. The method, boiled down:
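MDA-MB-231 cells seeded overnight in 6-well plates (3–5 × 10^5 cells/well), then exposed to test compound for 48 h. Stained 30 min in the dark in Annexin binding buffer (25 mM CaCl2, 1.4 M NaCl, 0.1 M Hepes/NaOH, pH 7.4) with Annexin V-FITC (1:100) and PI (10 μg mL−1). Analysed by flow cytometry: Q1 necrosis, Q2 late apoptosis, Q4 early apoptosis.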

Experiment [3] has as its system MDA-MB-231 cells. Put plainly: RT-PCR gene expression of apoptosis-related genes. Type of experiment: cell-based. To be noted: 8i at 0.12 μM, 48 h, untreated control = 1.
The test system of the next experiment is MCF-10A. Put plainly: MTT cytotoxicity assay, normal breast cells MCF-10A. To be noted: Homo sapiens. Type of experiment: cell-based. The method, boiled down:
as §1

The mark [4] stands for this setting: five concentrations, sigmoidal nonlinear regression.

EGFR, sequence (P00533 25-1210): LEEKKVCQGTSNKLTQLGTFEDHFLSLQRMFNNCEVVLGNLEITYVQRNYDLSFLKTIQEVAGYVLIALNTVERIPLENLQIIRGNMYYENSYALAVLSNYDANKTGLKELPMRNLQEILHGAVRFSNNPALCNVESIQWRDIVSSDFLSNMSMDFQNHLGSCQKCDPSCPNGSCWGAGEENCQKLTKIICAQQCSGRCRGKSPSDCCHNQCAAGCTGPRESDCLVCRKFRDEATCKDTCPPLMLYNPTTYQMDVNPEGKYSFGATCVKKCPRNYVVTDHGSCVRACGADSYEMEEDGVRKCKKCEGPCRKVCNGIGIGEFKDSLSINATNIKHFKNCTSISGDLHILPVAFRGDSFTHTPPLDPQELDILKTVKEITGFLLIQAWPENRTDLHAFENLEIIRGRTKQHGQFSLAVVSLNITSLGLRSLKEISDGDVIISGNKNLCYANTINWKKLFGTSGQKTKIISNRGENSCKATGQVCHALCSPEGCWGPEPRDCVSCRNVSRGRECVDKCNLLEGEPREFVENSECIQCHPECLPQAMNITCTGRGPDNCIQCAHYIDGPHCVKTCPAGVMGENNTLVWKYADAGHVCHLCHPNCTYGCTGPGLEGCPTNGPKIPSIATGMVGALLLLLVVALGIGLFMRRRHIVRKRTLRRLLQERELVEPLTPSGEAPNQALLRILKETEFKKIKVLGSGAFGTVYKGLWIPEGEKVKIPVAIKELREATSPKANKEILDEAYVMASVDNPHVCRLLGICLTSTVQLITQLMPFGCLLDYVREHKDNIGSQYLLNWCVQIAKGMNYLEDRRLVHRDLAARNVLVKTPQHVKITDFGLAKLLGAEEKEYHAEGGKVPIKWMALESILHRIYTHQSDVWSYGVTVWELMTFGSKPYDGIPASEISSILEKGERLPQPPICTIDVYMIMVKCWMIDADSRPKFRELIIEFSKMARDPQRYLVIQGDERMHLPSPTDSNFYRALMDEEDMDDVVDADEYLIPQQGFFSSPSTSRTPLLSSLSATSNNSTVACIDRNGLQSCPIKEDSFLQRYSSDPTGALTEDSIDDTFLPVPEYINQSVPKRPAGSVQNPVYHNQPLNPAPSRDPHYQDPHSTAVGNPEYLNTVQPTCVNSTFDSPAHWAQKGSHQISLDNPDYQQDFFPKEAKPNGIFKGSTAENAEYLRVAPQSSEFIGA

`Cc1cc2ncc(-c3ccccc3OCC(=O)NCCCCNC(=O)COc3ccccc3-c3cnc4cc(C)c(C)cc4n3)nc2cc1C` [10e, N,N′-(Butane-1,4-diyl)bis(2-(2-(6,7-dimethylquinoxalin-2-yl)phenoxy)acetamide)]: in the experiment on MCF-7, the IC50 – broadly, the concentration that inhibits the measured activity by half – was determined as 31.2 µM.
With `O=C(COc1ccc(C2=Nn3c(Cc4ccccc4)nnc3SC2)cc1)NCCNC(=O)COc1ccc(C2=Nn3c(Cc4ccccc4)nnc3SC2)cc1` [8b, N,N′-(Ethane-1,2-diyl)bis(2-(4-(3-benzyl-7H-[1,2,4]triazolo[3,4-b][1,3,4]thiadiazin-6-yl)phenoxy)acetamide)], the IC50 in the experiment on MCF-7 amounted to 26.1 µM.
Consider `O=C(COc1ccc(-c2cnc3ccccc3n2)cc1)NCCCNC(=O)COc1ccc(-c2cnc3ccccc3n2)cc1` [10d, N,N′-(Propane-1,3-diyl)bis(2-(4-(quinoxalin-2-yl)phenoxy)acetamide)], for which the IC50 is at least 50 µM with MDA-MB-231 and 23.2 µM in the experiment on MCF-7.
As for `O=C(COc1ccccc1C1=Nn2cnnc2SC1)NCCCCNC(=O)COc1ccccc1C1=Nn2cnnc2SC1` [8l, N,N′-(Butane-1,4-diyl)bis(2-(2-(7H-[1,2,4]triazolo[3,4-b][1,3,4]thiadiazin-6-yl)phenoxy)-acetamide)], the values for the IC50 against PARP-1, at EGFR and with MCF-7 were 0.00687 µM, 0.0789 µM and 5.31 µM, respectively.
For `Cc1nnc2n1N=C(c1ccc(OCC(=O)NCCCNC(=O)COc3ccc(C4=Nn5c(C)nnc5SC4)cc3)cc1)CS2` [8f, N,N′-(Propane-1,3-diyl)bis(2-(4-(3-methyl-7H-[1,2,4]triazolo[3,4-b][1,3,4]thiadiazin-6-yl)phenoxy)acetamide)], the IC50 in the experiment on MCF-7 was determined as 7.12 µM.
The same measure, in the same setting: with `Cc1cc2ncc(-c3ccc(OCC(=O)NCCNC(=O)COc4ccc(-c5cnc6cc(C)c(C)cc6n5)cc4)cc3)nc2cc1C` [10b, N,N′-(Ethane-1,2-diyl)bis(2-(4-(6,7-dimethylquinoxalin-2-yl)phenoxy)acetamide)] the figure was at least 50 µM.
Same read-out and setting: for `O=C(COc1ccccc1C1=Nn2c(nnc2-c2ccccc2)SC1)NCCCNC(=O)COc1ccccc1C1=Nn2c(nnc2-c2ccccc2)SC1` [8g, N,N′-(Propane-1,3-diyl)bis(2-(2-(3-phenyl-7H-[1,2,4]triazolo[3,4-b][1,3,4]thiadiazin-6-yl)phenoxy)acetamide)] the value was 11.2 µM; for `O=C(COc1ccc(C2=Nn3c(nnc3-c3ccccc3)SC2)cc1)NCCNC(=O)COc1ccc(C2=Nn3c(nnc3-c3ccccc3)SC2)cc1` [8a, N,N′-(Ethane-1,2-diyl)bis(2-(4-(3-phenyl-7H-[1,2,4]triazolo[3,4-b][1,3,4]thiadiazin-6-yl)phenoxy)acetamide)], at least 50 µM.
Still for that read-out and setting: for `O=C(COc1ccc(C2=Nn3c(nnc3-c3ccccc3)SC2)cc1)NCCCCNC(=O)COc1ccc(C2=Nn3c(nnc3-c3ccccc3)SC2)cc1` [8j, N,N′-(Butane-1,4-diyl)bis(2-(4-(3-phenyl-7H-[1,2,4]triazolo[3,4-b][1,3,4]thiadiazin-6-yl)phenoxy)acetamide)] the value was 14.9 µM.
Regarding `O=C(COc1ccccc1C1=Nn2c(nnc2-c2ccccc2)SC1)NCCNC(=O)COc1ccccc1C1=Nn2c(nnc2-c2ccccc2)SC1` [8c, N,N′-(Ethane-1,2-diyl)bis(2-(2-(3-phenyl-7H-[1,2,4]triazolo[3,4-b][1,3,4]thiadiazin-6-yl)phenoxy)acetamide)], in the experiment on MCF-7, the IC50 was determined as 16.1 µM.
As for `C#Cc1cccc(Nc2ncnc3cc(OCCOC)c(OCCOC)cc23)c1` [Erlotinib, reference compound], in the experiment on MCF-7, the concentration for half-maximal inhibition (IC50) was found to be 0.32 µM.
For `Cc1nnc2n1N=C(c1ccccc1OCC(=O)NCCCNC(=O)COc1ccccc1C1=Nn3c(C)nnc3SC1)CS2` [8i, N,N′-(Propane-1,3-diyl)bis(2-(2-(3-methyl-7H-[1,2,4]triazolo[3,4-b][1,3,4]thiadiazin-6-yl)phenoxy)acetamide)], the “cell population at G2/M” value in the experiment on MDA-MB-231 cells [1] stood at 24.04%. Moreover, in the experiment with MDA-MB-231 cells [2], the “necrosis, fold compared to control” value was 3.14 fold and the “total apoptosis, fold compared to control” value amounted to 38 fold. The “late apoptosis (Q2)” value in the experiment on MDA-MB-231 cells [2] (control 0.18%) is given as 19.51%. For the same compound, the “early apoptosis (Q4)” value with MDA-MB-231 cells [2] (control 0.63%) is given as 11.23%. Further, in the experiment with MDA-MB-231 cells [2] (control 0.81%), the “total apoptotic cell death” value was determined as 30.74%. Also, in the experiment with MDA-MB-231 cells [2] (control 1.3%), the “necrosis (Q1)” value was found to be 4.08%. For the same compound, the IC50 against EGFR came to 0.0647 µM. The “Bcl-2 gene level, fold change” value in the experiment with MDA-MB-231 cells [3] (decrease) amounted to 0.35 fold. Also, in the experiment on MDA-MB-231 cells [3] (increase), the “Bax gene level, fold change” value came to 4.46 fold; the “P53 gene level, fold change” value is recorded as 4.8 fold; the “caspase-3 gene level, fold change” value is reported as 3.9 fold; the “caspase-8 gene level, fold change” value is recorded as 6.36 fold. Besides, in the experiment on MDA-MB-231 cells [3] (increase), the “caspase-9 gene level, fold change” value is given as 2.9 fold. Besides, the IC50 in the experiment on MCF-10A (48 h, read-out: IC50 MCF-10A) came out at 52.4 µM. The inhibition (usually the drop in the measured response relative to a control, in per cent) at 100 µM in the experiment on MCF-10A (read-out: cell inhibition) was around 90%. Also, the IC50 in the experiment with MCF-7 is 1.31 µM.
As for `O=C(COc1ccccc1C1=Nn2c(Cc3ccccc3)nnc2SC1)NCCCNC(=O)COc1ccccc1C1=Nn2c(Cc3ccccc3)nnc2SC1` [8h, N,N′-(Propane-1,3-diyl)bis(2-(2-(3-benzyl-7H-[1,2,4]triazolo[3,4-b][1,3,4]thiadiazin-6-yl)phenoxy)acetamide)], the IC50 was at least 50 µM with MDA-MB-231 and 21.1 µM with MCF-7.
Take `O=C(COc1ccccc1C1=Nn2c(nnc2-c2ccccc2)SC1)NCCCCNC(=O)COc1ccccc1C1=Nn2c(nnc2-c2ccccc2)SC1` [8k, N,N′-(Butane-1,4-diyl)bis(2-(2-(3-phenyl-7H-[1,2,4]triazolo[3,4-b][1,3,4]thiadiazin-6-yl)phenoxy)acetamide)]: in the experiment with MCF-7, the IC50 worked out at 13.1 µM.
With `Cc1nnc2n1N=C(c1ccccc1OCC(=O)NCCNC(=O)COc1ccccc1C1=Nn3c(C)nnc3SC1)CS2` [8d, N,N′-(Ethane-1,2-diyl)bis(2-(2-(3-methyl-7H-[1,2,4]triazolo[3,4-b][1,3,4]thiadiazin-6-yl)phenoxy)acetamide)], the IC50 against PARP-1 was found to be 0.0199 µM; at EGFR, 0.124 µM; in the experiment with MDA-MB-231 it was 0.421 µM; in the experiment with MCF-7, 2.14 µM. In addition, the “IC50, nM PARP-1” value against PARP-1 (setting [4]) was “poor inhibitory activities”. In addition, the “IC50, nM EGFR” value against EGFR (setting [4]) is on record as “poor inhibitory activities”.
On to `O=C(COc1ccccc1-c1cnc2ccccc2n1)NCCNC(=O)COc1ccccc1-c1cnc2ccccc2n1` [10c, N,N′-(Ethane-1,2-diyl)bis(2-(2-(quinoxalin-2-yl)phenoxy)acetamide)], for which the IC50 with MCF-7 turned out to be 7.61 µM.
Same read-out and setting: for `O=C(COc1ccc(C2=Nn3c(nnc3-c3ccccc3)SC2)cc1)NCCCNC(=O)COc1ccc(C2=Nn3c(nnc3-c3ccccc3)SC2)cc1` [8e, N,N′-(Propane-1,3-diyl)bis(2-(4-(3-phenyl-7H-[1,2,4]triazolo[3,4-b][1,3,4]thiadiazin-6-yl)phenoxy)acetamide)] the value was 12.7 µM.
In the case of `O=C(COc1ccc(-c2cnc3ccccc3n2)cc1)NCCNC(=O)COc1ccc(-c2cnc3ccccc3n2)cc1` [10a, N,N′-(Ethane-1,2-diyl)bis(2-(4-(quinoxalin-2-yl)phenoxy)acetamide)], the IC50 in the experiment with MDA-MB-231 was at least 50 µM; with MCF-7, 32 µM.
